# GalR3 antagonist: human GalR3 antagonism; actives 0.44% (n = 360,000); inhibition, % at 3 µM; AID 651719; HEK293 GalR3-CNG cAMP membrane potential fluorescence; galR3 body fused to GalR1 C-terminus; O60755;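 active means inhibition above the screen-wide average plus 3 SD, cut at about 13% in these data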;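 further: forskolin and galanin both at EC90 stimulate the cells; cAMP rise reported by CNG channel membrane potential dye signal; 0% = forskolin plus galanin with DMSO and 100% = forskolin alone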
# OX1R antag-1: antagonists of human orexin 1 receptor (OX1R) | OX1R-expressing cells, FRET antagonist read-out | inhibition, % at 6.6 µM | actives 1.8% (n = 330,000) | AID 485270; in the data active means inhibition mostly above about 38%, no sharp cut-off; inactive means mostly below about 40%;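 further: 0% = agonist challenge alone and 100% = reference antagonist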
# Target sequence (O43613 whole entry, looked up): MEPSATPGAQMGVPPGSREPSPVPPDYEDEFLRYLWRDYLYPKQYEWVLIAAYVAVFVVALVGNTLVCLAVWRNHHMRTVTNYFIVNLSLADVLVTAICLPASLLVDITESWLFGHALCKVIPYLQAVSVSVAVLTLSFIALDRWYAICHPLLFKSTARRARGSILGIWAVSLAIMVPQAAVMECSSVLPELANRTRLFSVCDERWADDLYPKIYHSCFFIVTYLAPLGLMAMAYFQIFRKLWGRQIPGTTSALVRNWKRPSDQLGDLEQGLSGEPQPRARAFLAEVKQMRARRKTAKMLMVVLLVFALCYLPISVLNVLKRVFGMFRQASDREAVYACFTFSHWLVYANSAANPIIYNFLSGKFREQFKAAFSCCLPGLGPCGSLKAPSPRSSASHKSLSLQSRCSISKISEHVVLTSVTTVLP
# GPR7 antag: antagonists of human GPR7 (neuropeptides B/W receptor 1); actives 1.1% (n = 290,000); GPR7-expressing cells, fluorescence antagonist assay; inhibition, % at 4.4 µM; P48145; in the data active means inhibition above about 16%, passing the limit was not always enough;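 further: cells stimulated with the agonist NPW; 0% = agonist with vehicle and 100% = vehicle without agonist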
# OX1R antag-2: human HCRTR1 antagonism; O43613; CHO/OX1R cells, Fluo-8 calcium fluorescence, orexin A; inhibition, % at 5 µM; actives 0.43% (n = 330,000); AID 434989;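 active means inhibition above its plate's threshold, mean inhibition of all tested compounds on the plate plus 3 SD, cut at about 37% in these data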;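 further: 0% = orexin A challenge wells and 100% = SB-334867-A antagonist wells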
# CHO parental Ca: counter-screen: ATP calcium response change in parental CHO cells; parental CHO-K1, ATP-induced calcium, Fluo-8 fluorescence; inhibition, % at 5.6 µM; actives 0.63% (n = 330,000);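 active means inhibition above that plate's mean sample inhibition plus 3 SD, cut at about 26% in these data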;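 further: 0% = ATP-challenged DMSO wells and 100% = DMSO wells without ATP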
#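 Material – parental CHO cells · Reagent – ATP stimulus · Compound – single nominal dose of 5.6 µM per compound · Detection – Fluo-8 fluorescence · Read-out basis – percent inhibition of calcium signal · Controls – ATP-challenged DMSO wells low, unchallenged DMSO wells high · Repeats – no replicates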
# The depositor's hits bear a star; · = not tested or not shown. The list is not random: actives were taken first. Their share in the collection is about 3.1%.
SMILES,GalR3 antagonist,OX1R antag-1,GPR7 antag,OX1R antag-2,CHO parental Ca
O=C(ONC1=NCCCCC1)c1ccc([N+](=O)[O-])cc1,6,50*,5,3,-10
Cc1cc(/C=C2/SC(=S)N(c3cccc(C(F)(F)F)c3)C2=O)c(C)n1-c1cccnc1,·,25,-12,23,50*
COCc1cc(CN(C)C(=O)c2oc3c(F)cccc3c2C)[nH]n1,-6,3,-3,-26,-25
COc1ccccc1NC(=O)CC1S/C(=N/N=C2\CCCc3ccccc32)NC1=O (stereo not given),2,54*,0,20,6
COc1ccc(-n2nc3ccccc3n2)cc1,-4,0,7,-9,-14
Cc1cccn2c(=O)c3cc(C(=O)NCCc4ccccc4)c(=N)n(Cc4ccco4)c3nc12,-7,14,20,-27,-9
CCOc1ccc(C2NC(=O)Cc3cc(OC)c(OC)cc32)cc1 (stereo not given),-13,10,-1,-28,-8
COc1ccc(N2C(=O)C3CCCN3C2c2cccc(OC)c2OC)cc1 (stereo not given),4,14,9,-13,-10
CCN(CCCNS(=O)(=O)c1ccc2c(c1)oc(=O)n2C)c1cccc(C)c1,1,12,17*,-7,0
CC(=O)N(C)c1ccc(OCC(O)Cn2c(C)nc3ccccc32)cc1 (stereo not given),-5,6,-4,-4,-7
COc1ccccc1-n1c(-c2cccnc2)n[nH]c1=S,-7,12,-5,0,-3
COc1ccc(-c2ccc(=O)n(Cc3cccc([N+](=O)[O-])c3)n2)cc1,-1,31,39*,-6,4
NS(=O)(=O)c1ccc(CCNC(=O)CSc2ccsc2[N+](=O)[O-])cc1,-3,44*,0,-13,-18
CC(=O)N(C1=C(N)C(=O)c2ccccc2C1=O)C(C)C,-5,48*,-6,-6,-3
O=C(NC1CCCC1)c1ccc2c(c1)S(=O)(=O)c1ccccc1C2=O,0,65*,·,-16,-16
O=C(Nc1nccs1)c1ccc([N+](=O)[O-])cc1,-7,42*,1,-11,-8
Cc1cn(CC(=O)NCCCN2CCCC2=O)c(=O)[nH]c1=O,-2,·,·,·,·
CSc1ccccc1OCc1cc(C(=O)N2CCc3c(Cl)cccc3C2)no1,0,42,-9,62*,58*
N/C(=N\OC(=O)c1cccc(Cn2cc(C(F)(F)F)ccc2=O)c1)c1ccc(Cl)cc1,0,4,-9,-35,-16
CCCNC(=O)Cn1c(=O)/c(=C\c2ccc(-c3ccc([N+](=O)[O-])cc3)o2)s/c1=C\C(=O)C(C)(C)C,·,12,0,75*,59*
Cn1nc(C(=O)N2CCN(c3ccc([N+](=O)[O-])cc3)CC2)c2c1-c1ccccc1S(=O)(=O)C2,·,14,-6,8,-7
Cc1noc(C)c1COc1ccc(CC(=O)NCc2ccccc2)cc1,-3,20,18*,-9,-14
O=S(=O)(c1cccs1)N1CCN(CC(O)COc2cc(Cl)ccc2Cl)CC1 (stereo not given),68*,75*,-1,74*,69*
COc1ccc(C(=S)N2CCN(c3cccc(Cl)c3)CC2)c(OC)c1,-6,23,28*,9,-10
COc1ccc(NC(=O)CSc2ccc(-c3cccs3)nn2)c(OC)c1,-8,36,-3,-21,-14
SMILES,GalR3 antagonist,OX1R antag-1,GPR7 antag,OX1R antag-2,CHO parental Ca
Cc1ccc(CSCCNC(=O)c2ccccc2)cc1,-3,16,2,-15,-3
CCOC(=O)n1ccc(C(=O)Nc2ccccc2F)n1,-3,7,-9,-7,29*
O=C(CSc1ccc(C(F)(F)F)cc1[N+](=O)[O-])Nc1ccccc1,3,7,0,17,59*
O=c1[nH]c2c(Br)cnc([N+](=O)[O-])c2[nH]1,-4,43*,-7,-10,-7
Clc1cccc(CSc2nnc(-c3ccccn3)n2Cc2ccco2)c1,-6,23,21*,11,-9
O=C(CN1CCN(c2ccc(F)cc2)CC1)Nc1ccccc1[N+](=O)[O-],-1,12,-2,-15,-21
Cc1ccc(CN2CCc3c(OCc4ccc(F)cc4)cccc3C2=O)cc1,-6,19,2,-11,-9
COC(=O)c1cccc(NC(=O)Nc2ccc(Cl)c(Cl)c2)c1,-6,69*,24,67*,23
COc1ccc(-c2c(=O)n(OC)c3ccccc3[n+]2[O-])cc1OC,-6,44*,-7,-17,-7
CCc1cccc(CC)c1NC(=O)CN(CC(=O)O)CC(=O)O,-3,14,·,-3,3
CC(=O)Oc1cc(C)c(Cl)c2c(OC(C)=O)cc(C(C)=O)c(O)c12,-8,·,·,·,·
CC(C)(C)N(NC(=O)Nc1ccccc1)C(=O)c1ccccc1,-1,-3,-6,4,-3
Cc1ccccc1OCCN1C(=O)C(=O)c2cccc(C)c21,-13,15,21*,-11,-17
O=[N+]([O-])c1cccc(S(=O)(=O)NCCCN2CCOCC2)c1,10,31,3,-4,-5
CCOc1ccc(N(CC(=O)Nc2c(C)n(C)n(-c3ccccc3)c2=O)S(=O)(=O)c2ccc(F)cc2)cc1,-3,·,-10,·,·
Cn1cc([N+](=O)[O-])c(C(=O)NCc2cc3cc(Cl)ccc3[nH]2)n1,-2,23,14,12,-1
Nc1nnc(SCC(=O)NNC(=O)c2ccc([N+](=O)[O-])cc2)s1,-4,36*,·,1,-2
CC(=O)Oc1ccc(C(=O)O)cc1OC(C)=O,-2,1,0,7,5
Cc1ccc2[nH]c(=O)c(CN(C(=O)c3cccc([N+](=O)[O-])c3)C(C)C)cc2c1,0,51*,-5,5,-16
COc1ccc(NC(=O)C(NS(=O)(=O)c2cccs2)C(C)C)cc1Cl (stereo not given),-8,31,-7,-7,-22
CSc1ccc(C(=O)NCC(c2ccco2)N(C)C)cc1[N+](=O)[O-] (stereo not given),-8,47*,3,-23,-12
O=C(/C=C/c1c(F)cccc1Cl)NCc1ccc2c(c1)OCO2,-11,7,-1,-22,-15
Cc1c(CN2CCC(n3nccc3NC(=O)C3CC3)CC2)[nH]c2ccccc12,-1,13,-7,-18,-23
C[C@H]1CN([C@@H](C)CO)C(=O)c2cccc(NS(=O)(=O)c3ccc(Cl)cc3)c2O[C@@H]1CN(C)CC1CCCCC1,-7,3,·,-38,-8
Cc1c(CCOC(=O)c2ccc(N3CCOCC3)c([N+](=O)[O-])c2)sc[n+]1CC#N,2,28,-10,-20,-11
Cc1ccc(C2c3c(n[nH]c3C)C(=O)N2c2ccccc2)cc1 (stereo not given),-5,·,·,·,·

# Screens as filed in PubChem BioAssay.
